Experimental data as given in ChEMBL document CHEMBL4699669, “Discovery of a Potent Adenine-Benzyltriazolo-Pleuromutilin Conjugate with Pronounced Antibacterial Activity against MRSA” (J Med Chem, 2020).
In brackets after ≈: the same amount, converted by molar mass.

Legend:
[1] = system: Staphylococcus aureus; test: Antibacterial activity against methicilin-resistant Staphylococcus aureus USA300 FPR3757 incubated for 20 to 24 hrs by microbroth dilution assay; type: functional; conditions: time hrs 20-24
In short: (§1)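 Broth microdilution per EUCAST in Mueller-Hinton broth. Inoculum 5.0·10^5 CFU/mL, prepared from overnight single-colony cultures at OD600 0.1 then diluted 100x. Final compound concentrations 0.015–16 µg/mL. Incubation at 37 °C for 20–24 h, protected from light. MIC is the lowest concentration with no visible growth. Each replicate uses three cultures; n = 2–3.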

[2] = system: Staphylococcus aureus; test: Antibacterial activity against methicilin-resistant Staphylococcus aureus USA300 FPR3757 incubated for 20 hrs by microbroth dilution assay; type: functional
In short: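 MBC determined from a completed MIC replicate (MRSA USA300 FPR3757, Mueller-Hinton, 5.0·10^5 CFU/mL). […] MBC is the lowest concentration giving a 99.9% reduction of the starting inoculum; n = 3.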

[3] = system: Staphylococcus aureus; test: Antibacterial activity against methicilin-resistant Staphylococcus aureus 55508 incubated for 20 to 24 hrs by microbroth dilution assay; type: functional; conditions: time hrs 20-24; in short: as §1
[4] = system: Staphylococcus aureus; test: Antibacterial activity against methicilin-resistant Staphylococcus aureus 52518 incubated for 20 to 24 hrs by microbroth dilution assay; type: functional; conditions: time hrs 20-24; in short: as §1
[5] = system: Staphylococcus aureus; test: Antibacterial activity against methicilin-resistant Staphylococcus aureus 4828 incubated for 20 to 24 hrs by microbroth dilution assay; type: functional; conditions: time hrs 20-24; in short: as §1
[6] = system: Staphylococcus epidermidis; test: Antibacterial activity against methicilin-resistant Staphylococcus epidermis 933010 incubated for 20 to 24 hrs by microbroth dilution assay; type: functional; conditions: time hrs 20-24; in short: as §1
[7] = system: Caco-2; test: Cytotoxicity against differentiated human Caco2 cells assessed as increase in ATP level at 108 ug/ml incubated for 3 hrs by Cell-titer Glo assay; type: cell-based; conditions: caco-2, 3 h, dose 108 µg/ml
In short: (§2)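 Cells rinsed of growth medium, then exposed 3 h at 37 °C, 220 rpm, light-protected, to compound in HBSS with 10 mM HEPES, pH 7.4 (final DMSO <1% at top concentrations). Plates equilibrated 10 min at rt, CellTiter-Glo 2.0 added, mixed 2 min, signal stabilized 10 min. Luminescence (ATP) normalized to HBSS-only control cells. Mean ± SD of 3 wells, one passage.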

[8] = system: Caco-2; test: Cytotoxicity against undifferentiated human Caco2 cells assessed as ATP level at 108 ug/ml incubated for 3 hrs by Cell-titer Glo assay; type: cell-based; conditions: caco-2, 3 h, dose 108 µg/ml; in short: as §2
[9] = system: PC-3; test: Cytotoxicity against human PC3 cells assessed as cell viability at 108 ug/ml incubated for 3 hrs by Cell-titer Glo assay; type: cell-based; conditions: pc-3, 3 h, dose 108 µg/ml; in short: as §2
[10] = system: HEK293; test: Cytotoxicity against HEK293 cells expressing OAT3 assessed as cell viability at 108 ug/ml incubated for 3 hrs by Cell-titer Glo assay; type: ADME, cell-based; conditions: human, hek293, 3 h, dose 108 µg/ml; in short: as §2
[11] = Cytotoxicity against MDCK1 assessed as cell viability at 108 ug/ml incubated for 3 hrs by Cell-titer Glo assay; design: species or system Canis lupus familiaris; conditions: dog, mdck1, 3 h, dose 108 µg/ml; in short: as §2
[12] = system: Caco-2; test: Cytotoxicity against human Caco2 cells assessed as cell viability at 108 ug/ml incubated for 3 hrs by MTT assay; type: cell-based; conditions: caco-2, 3 h, dose 108 µg/ml
In short: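 Undifferentiated Caco-2 cells, medium aspirated, treated 3 h at 37 °C, 220 rpm with compound in HEPES-buffered HBSS (HBSS alone as negative control, SDS as positive control). MTT then added (final 0.5 mg mL⁻¹) for 2 h more. Formazan dissolved overnight at 4 °C in 10 mM HCl/50% isobutanol/10% SDS. Mean ± SD of 3 wells, one passage.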

| Compound | MIC [1] [µg/mL] | also measured |
| --- | --- | --- |
| C=C[C@]1(C)C[C@@H](OC(=O)Cn2cc(-c3cccc(Cc4cccc(CN(CC)CC)c4)c3)nn2)[C@]2(C)[C@H](C)CC[C@]3(CCC(=O)[C@H]32)[C@@H](C)[C@@H]1O | 2 (≈ 2.94 µM) | – |
| C=C[C@]1(C)C[C@@H](OC(=O)Cn2cc(-c3ccccc3Cn3cnc4c(N(CC)CC)ncnc43)nn2)[C@]2(C)[C@H](C)CC[C@]3(CCC(=O)[C@H]32)[C@@H](C)[C@@H]1O | 1 (≈ 1.41 µM) | – |
| C=C[C@]1(C)C[C@@H](OC(=O)Cn2cc(-c3ccc(Cc4ccc(OC)cc4)cc3)nn2)[C@]2(C)[C@H](C)CC[C@]3(CCC(=O)[C@H]32)[C@@H](C)[C@@H]1O | 8 (≈ 12.8 µM) | – |
| C=C[C@]1(C)C[C@@H](OC(=O)Cn2cc(-c3ccccc3C#N)nn2)[C@]2(C)[C@H](C)CC[C@]3(CCC(=O)[C@H]32)[C@@H](C)[C@@H]1O | 0.5 (≈ 0.942 µM) | – |
| C=C[C@]1(C)C[C@@H](OC(=O)Cn2cc(-c3cccc(Cn4cnc5c(N(CC)CC)nc(N)nc54)c3)nn2)[C@]2(C)[C@H](C)CC[C@]3(CCC(=O)[C@H]32)[C@@H](C)[C@@H]1O | 0.5 (≈ 0.691 µM) | – |
| C=C[C@]1(C)C[C@@H](OC(=O)Cn2cc(-c3ccccc3Cn3cnc4c(N(CC)CC)nc(N)nc43)nn2)[C@]2(C)[C@H](C)CC[C@]3(CCC(=O)[C@H]32)[C@@H](C)[C@@H]1O | 0.5 (≈ 0.691 µM) | – |
| C=C[C@]1(C)C[C@@H](OC(=O)Cn2cc(-c3cccc(Cc4cccc(CO)c4)c3)nn2)[C@]2(C)[C@H](C)CC[C@]3(CCC(=O)[C@H]32)[C@@H](C)[C@@H]1O | 1 (≈ 1.6 µM) | – |
| C=C[C@]1(C)C[C@@H](OC(=O)Cn2cc(-c3ccccc3Cc3ccc(OC)cc3)nn2)[C@]2(C)[C@H](C)CC[C@]3(CCC(=O)[C@H]32)[C@@H](C)[C@@H]1O | 2 (≈ 3.2 µM) | – |
| C=C[C@]1(C)C[C@@H](OC(=O)Cn2cc(-c3cccc(Cn4cnc5c(N6CCN(C)CC6)ncnc54)c3)nn2)[C@]2(C)[C@H](C)CC[C@]3(CCC(=O)[C@H]32)[C@@H](C)[C@@H]1O | 0.5 (≈ 0.679 µM) | – |
| C=C[C@]1(C)C[C@@H](OC(=O)Cn2cc(-c3cccc(Cn4cnc5c(N(CC)CC)ncnc54)c3)nn2)[C@]2(C)[C@H](C)CC[C@]3(CCC(=O)[C@H]32)[C@@H](C)[C@@H]1O | 1 (≈ 1.41 µM) | – |
| C=C[C@]1(C)C[C@@H](OC(=O)Cn2cc(-c3ccc(-n4cnc5c(N)ncnc54)cc3)nn2)[C@]2(C)[C@H](C)CC[C@]3(CCC(=O)[C@H]32)[C@@H](C)[C@@H]1O | 0.5 (≈ 0.783 µM) | – |
| C=C[C@]1(C)C[C@@H](OC(=O)Cn2cc(-c3cccc(CN4CCN(C)CC4)c3)nn2)[C@]2(C)[C@H](C)CC[C@]3(CCC(=O)[C@H]32)[C@@H](C)[C@@H]1O | 2 (≈ 3.24 µM) | – |
| C=C[C@]1(C)C[C@@H](OC(=O)Cn2cc(-c3ccc(CN)cc3)nn2)[C@]2(C)[C@H](C)CC[C@]3(CCC(=O)[C@H]32)[C@@H](C)[C@@H]1O | 2 (≈ 3.74 µM) | – |
| C=C[C@]1(C)C[C@@H](OC(=O)Cn2cc(-c3ccccc3Cn3cc(C)c(=O)[nH]c3=O)nn2)[C@]2(C)[C@H](C)CC[C@]3(CCC(=O)[C@H]32)[C@@H](C)[C@@H]1O | 1 (≈ 1.55 µM) | – |
| C=C[C@]1(C)C[C@@H](OC(=O)Cn2cc(-c3cccc(Cc4ccc(N(CC)CC)cc4)c3)nn2)[C@]2(C)[C@H](C)CC[C@]3(CCC(=O)[C@H]32)[C@@H](C)[C@@H]1O | 8 (≈ 12 µM) | – |
| C=C[C@]1(C)C[C@@H](OC(=O)Cn2cc(-c3cccc(Cn4cc(C)c(=O)[nH]c4=O)c3)nn2)[C@]2(C)[C@H](C)CC[C@]3(CCC(=O)[C@H]32)[C@@H](C)[C@@H]1O | 1 (≈ 1.55 µM) | – |
| C=C[C@]1(C)C[C@@H](OC(=O)Cn2cc(-c3ccccc3CN)nn2)[C@]2(C)[C@H](C)CC[C@]3(CCC(=O)[C@H]32)[C@@H](C)[C@@H]1O | 4 (≈ 7.48 µM) | – |
| C=C[C@]1(C)C[C@@H](OC(=O)Cn2cc(-c3cccc(CN)c3)nn2)[C@]2(C)[C@H](C)CC[C@]3(CCC(=O)[C@H]32)[C@@H](C)[C@@H]1O | 2 (≈ 3.74 µM) | – |

| Compound | MIC [1] [µg/mL] | also measured |
| --- | --- | --- |
| C=C[C@]1(C)C[C@@H](OC(=O)Cn2cc(-c3ccc(Cn4cnc5c(NCCN)ncnc54)cc3)nn2)[C@]2(C)[C@H](C)CC[C@]3(CCC(=O)[C@H]32)[C@@H](C)[C@@H]1O | 0.5 (≈ 0.719 µM) | – |
| C=C[C@]1(C)C[C@@H](OC(=O)Cn2cc(-c3cccc(-n4cnc5c(N)ncnc54)c3)nn2)[C@]2(C)[C@H](C)CC[C@]3(CCC(=O)[C@H]32)[C@@H](C)[C@@H]1O | 0.06 (≈ 0.0939 µM) | – |
| C=C[C@]1(C)C[C@@H](OC(=O)Cn2cc(-c3ccccc3Cn3cnc4c(N)ncnc43)nn2)[C@]2(C)[C@H](C)CC[C@]3(CCC(=O)[C@H]32)[C@@H](C)[C@@H]1O | 0.5 (≈ 0.766 µM) | – |
| C=C[C@]1(C)C[C@@H](OC(=O)Cn2cc(-c3ccc(CO)cc3)nn2)[C@]2(C)[C@H](C)CC[C@]3(CCC(=O)[C@H]32)[C@@H](C)[C@@H]1O | 0.25 (≈ 0.467 µM) | – |
| C=C[C@]1(C)C[C@@H](OC(=O)Cn2cc(-c3cccc(Cn4cnc5c(N)ncnc54)c3)nn2)[C@]2(C)[C@H](C)CC[C@]3(CCC(=O)[C@H]32)[C@@H](C)[C@@H]1O | 0.25 (≈ 0.383 µM) | – |
| C=C[C@]1(C)C[C@@H](OC(=O)Cn2cc(-c3ccccc3)nn2)[C@]2(C)[C@H](C)CC[C@]3(CCC(=O)[C@H]32)[C@@H](C)[C@@H]1O | 2 (≈ 3.96 µM) | – |
| C=C[C@]1(C)C[C@@H](OC(=O)Cn2cc(-c3cccc(C#N)c3)nn2)[C@]2(C)[C@H](C)CC[C@]3(CCC(=O)[C@H]32)[C@@H](C)[C@@H]1O | 1 (≈ 1.88 µM) | – |
| C=C[C@]1(C)C[C@@H](OC(=O)Cn2cc(-c3ccc(CN4CCN(C)CC4)cc3)nn2)[C@]2(C)[C@H](C)CC[C@]3(CCC(=O)[C@H]32)[C@@H](C)[C@@H]1O | 4 (≈ 6.47 µM) | – |
| C=C[C@]1(C)C[C@@H](OC(=O)Cn2cc(-c3ccc(CN(CC)CC)cc3)nn2)[C@]2(C)[C@H](C)CC[C@]3(CCC(=O)[C@H]32)[C@@H](C)[C@@H]1O | 4 (≈ 6.77 µM) | – |
| C=C[C@]1(C)C[C@@H](OC(=O)Cn2cc(-c3ccc(CN4C(=O)c5ccccc5C4=O)cc3)nn2)[C@]2(C)[C@H](C)CC[C@]3(CCC(=O)[C@H]32)[C@@H](C)[C@@H]1O | 0.25 (≈ 0.376 µM) | – |
| C=C[C@]1(C)C[C@@H](OC(=O)Cn2cc(-c3cccc(CO)c3)nn2)[C@]2(C)[C@H](C)CC[C@]3(CCC(=O)[C@H]32)[C@@H](C)[C@@H]1O | 0.5 (≈ 0.933 µM) | – |
| C=C[C@]1(C)C[C@@H](OC(=O)Cn2cc(-c3cccc(N)c3)nn2)[C@]2(C)[C@H](C)CC[C@]3(CCC(=O)[C@H]32)[C@@H](C)[C@@H]1O | 1 (≈ 1.92 µM) | – |
| C=C[C@]1(C)C[C@@H](OC(=O)Cn2cc(-c3ccc(Cn4cnc5c(N(CC)CC)ncnc54)cc3)nn2)[C@]2(C)[C@H](C)CC[C@]3(CCC(=O)[C@H]32)[C@@H](C)[C@@H]1O | 0.25 (≈ 0.353 µM) | – |
| C=C[C@]1(C)C[C@@H](OC(=O)Cn2cc(-c3cccc(CN(CC)CC)c3)nn2)[C@]2(C)[C@H](C)CC[C@]3(CCC(=O)[C@H]32)[C@@H](C)[C@@H]1O | 2 (≈ 3.39 µM) | – |
| C=C[C@]1(C)C[C@@H](OC(=O)Cn2cc(-c3ccc(Cn4cnc5c(N)ncnc54)cc3)nn2)[C@]2(C)[C@H](C)CC[C@]3(CCC(=O)[C@H]32)[C@@H](C)[C@@H]1O | 0.03 (≈ 0.046 µM) | MBC [2]: 0.12 µg/mL (≈ 0.184 µM); MIC [3]: 0.06 µg/mL (≈ 0.0919 µM); MIC [4]: 0.03 µg/mL (≈ 0.046 µM); MIC [5]: 0.06 µg/mL (≈ 0.0919 µM); MIC [6]: 0.25 µg/mL (≈ 0.383 µM); Activity [7]: Toxic; Activity [8]: Non-Toxic; Activity [9]: Non-Toxic; Activity [10]: Non-Toxic; Activity [11]: Non-Toxic; Activity [12]: Non-Toxic |
| C=C[C@]1(C)C[C@@H](OC(=O)Cn2cc(-c3ccc(Cn4cnc5c(NC(=N)N)ncnc54)cc3)nn2)[C@]2(C)[C@H](C)CC[C@]3(CCC(=O)[C@H]32)[C@@H](C)[C@@H]1O | 0.5 (≈ 0.72 µM) | – |
| C=C[C@]1(C)C[C@@H](OC(=O)Cn2cc(-c3ccc(Cn4cc(C)c(=O)[nH]c4=O)cc3)nn2)[C@]2(C)[C@H](C)CC[C@]3(CCC(=O)[C@H]32)[C@@H](C)[C@@H]1O | 0.13 (≈ 0.202 µM) | – |
| C=C[C@]1(C)C[C@@H](OC(=O)Cn2cc(-c3cccc(Cc4ccc(OC)cc4)c3)nn2)[C@]2(C)[C@H](C)CC[C@]3(CCC(=O)[C@H]32)[C@@H](C)[C@@H]1O | 16 (≈ 25.6 µM) | – |
